Results reported in PubChem BioAssay AID652185 (Vanderbilt Specialized Chemistry Center, 2013).
Calls of active or inactive are those of the source. No rule for the calls is given here.

Target: Metabotropic glutamate receptor 2 (Rattus norvegicus) (UniProt P31421)
Test: mGlu2 glutamate EC50 shift by compounds – cell-based, HEK293A, Galpha15, calcium mobilization, selectivity assay for mGlu5 silent allosteric modulators, profiling panel (AID 652185)
Conditions: HEK293A rmGlu2+Galpha15, Fluo4 calcium mobilization, glutamate CRC
Method in brief: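 System: rat mGlu2 plus Galpha15 in HEK293A cells / Times: 60 min 37 °C dye load, compound 60 s pre-glutamate / Dosing: 10 µM compound, 1% DMSO / Detection: Fluo4 calcium fluorescence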

Chain of Metabotropic glutamate receptor 2 (Rattus norvegicus) (P31421 whole entry, looked up): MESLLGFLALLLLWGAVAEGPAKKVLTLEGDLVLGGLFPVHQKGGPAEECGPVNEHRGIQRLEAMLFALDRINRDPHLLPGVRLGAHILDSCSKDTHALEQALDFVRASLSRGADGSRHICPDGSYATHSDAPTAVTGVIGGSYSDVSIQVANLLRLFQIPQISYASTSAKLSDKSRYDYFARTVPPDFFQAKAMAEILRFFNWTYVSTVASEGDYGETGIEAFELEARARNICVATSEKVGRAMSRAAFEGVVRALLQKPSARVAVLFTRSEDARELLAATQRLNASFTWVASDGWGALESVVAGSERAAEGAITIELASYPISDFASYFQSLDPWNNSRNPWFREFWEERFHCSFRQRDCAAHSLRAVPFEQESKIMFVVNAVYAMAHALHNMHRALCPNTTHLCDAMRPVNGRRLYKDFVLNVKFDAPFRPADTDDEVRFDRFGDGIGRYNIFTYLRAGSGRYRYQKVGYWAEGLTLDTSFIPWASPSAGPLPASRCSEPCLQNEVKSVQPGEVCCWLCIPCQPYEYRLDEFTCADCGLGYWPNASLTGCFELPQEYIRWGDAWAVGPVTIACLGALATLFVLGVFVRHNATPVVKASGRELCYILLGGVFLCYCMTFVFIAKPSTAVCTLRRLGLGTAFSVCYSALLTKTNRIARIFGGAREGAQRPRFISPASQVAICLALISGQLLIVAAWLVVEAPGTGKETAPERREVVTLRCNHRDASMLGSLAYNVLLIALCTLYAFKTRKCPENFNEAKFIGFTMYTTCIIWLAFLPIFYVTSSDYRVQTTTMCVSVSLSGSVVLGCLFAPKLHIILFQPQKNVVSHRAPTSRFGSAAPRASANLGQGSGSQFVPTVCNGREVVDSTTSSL

SMILES: O=C(c1ccc(C#Cc2cccc(F)c2)cn1)N1CC2CC2C1 (stereo unspecified)
- glutamate EC50 in presence of 10 uM compound (no shift = inactive): inactive
